# High-throughput results: PubChem, The Scripps Research Institute Molecular Screening Center
# An excerpt weighted towards active compounds, which were near 1.8% of everything screened.
# TCR CD3 inh: human TCR-CD3 binding inhibition | inhibition, % at 9.4 µM | TAMRA-labeled TCR probe fluorescence, biochemical | actives 0.37% (n = 360,000); in the data active = inhibition above about 19%;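 note: recombinant mutant TCR 2C K166C tagged with TAMRA read by polarization; 0% = receptor in buffer alone and 100% = receptor with positive control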
# ABHD4 inh: inhibitors of mouse ABHD4 | actives 0.54% (n = 370,000) | inhibition, % at 8.92 µM | Q8VD66 | purified mABHD4, FP-Rh probe fluorescence polarization;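 active = inhibition exceeding the mean over every tested compound plus 3 SD, cut at about 30% in these data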;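 note: 0% = plate median of compound wells and 100% = S159A mutant with DMSO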
#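 Material: mouse ABHD4 enzyme, wild type; Benchmarks: S159A mutant high control, sample median low control; Buffer or medium: HEPES pH 7.0, NaCl, Pluronic buffer; Signal: fluorescence polarization; Read-out: percent inhibition of probe binding, normalized to plate controls; Timing: pre-incubation 45 min, probe exposure 60 min, at 25 °C; Dosing: 8.92 µM, single dose.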
# Tn7 DDE FP: inhibitors of Tn7 peptide binding to human fibrin DD(E) | FP displacement of FITC-Tn7 peptide from fibrin DD(E); 0% = median of compound wells per plate | inhibition, % at 8.3 µM | actives 0.13% (n = 370,000) | AID 720508;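 active = inhibition above the mean of compounds falling within the control limits plus 3 SD of them, cut at about 14% in these data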;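 note: 0% = plate median of compound wells and 100% = 10 µM Aha-Tn7 peptide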
#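 Assay system: human fibrin DD(E). Input: DD(E) 2 µM final. Medium: Tris buffer with calcium and detergent, pH 7.8. Compound dosing: single point at 8.3 µM. Timing: 10 min plus 3 h, room temperature. Technique: fluorescence polarization of the labelled Tn7 tracer. Read-out: percent inhibition. Replicates: singlicate testing.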
# HTRA1 inh: HTRA1 (human) protease inhibition; Q92743; recombinant HTRA1, FP-rhodamine activity-based probe, fluorescence polarization; inhibition, % at 5.96 µM; actives 0.5% (n = 340,000); AID 504803; in the data active = inhibition above about 36%;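 note: 0% = enzyme with DMSO and 100% = wells lacking enzyme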
# Tn6 DDE FP: inhibitors of Tn6 peptide binding to human fibrin DD(E) | actives 0.21% (n = 370,000) | P02675 | Fibrin DD(E) TRITC-Tn6 fluorescence polarization displacement | inhibition, % at 8.3 µM;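 active = inhibition above a per-campaign cutoff: mean of compounds within control limits plus 3 SD, cut at about 15% in these data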;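 note: 0% = median of all compound wells on the plate and 100% = blocking peptide control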
# SIAE inh: human SIAE inhibition, primary screen. Q9HAT2. SIAE FP-Rh probe binding, fluorescence polarization. inhibition, % at 9.66 µM. actives 0.69% (n = 370,000);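 active = inhibition above a cutoff: mean of compounds within the control limits plus 3 SD of those, cut at about 17% in these data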;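 note: 0% = plate median of compound wells and 100% = probe without SIAE protein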
# Target sequence (Q9HAT2 whole entry, looked up): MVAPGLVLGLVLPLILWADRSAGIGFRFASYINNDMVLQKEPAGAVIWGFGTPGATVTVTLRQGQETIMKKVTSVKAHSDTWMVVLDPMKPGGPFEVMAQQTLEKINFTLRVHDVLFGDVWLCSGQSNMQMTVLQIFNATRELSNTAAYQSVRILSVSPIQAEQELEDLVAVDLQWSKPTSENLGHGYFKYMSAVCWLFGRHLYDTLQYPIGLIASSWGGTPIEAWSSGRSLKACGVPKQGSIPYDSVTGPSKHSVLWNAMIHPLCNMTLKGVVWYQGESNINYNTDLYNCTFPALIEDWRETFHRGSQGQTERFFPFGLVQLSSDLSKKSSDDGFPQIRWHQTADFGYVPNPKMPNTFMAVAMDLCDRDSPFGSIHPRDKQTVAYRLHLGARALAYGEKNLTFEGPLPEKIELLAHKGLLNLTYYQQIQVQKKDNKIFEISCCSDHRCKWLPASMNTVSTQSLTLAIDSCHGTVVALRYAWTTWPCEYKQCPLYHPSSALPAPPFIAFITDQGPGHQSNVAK
# SIAE inh conf: human SIAE inhibition, confirmation. shares compounds with SIAE inh. SIAE FP-Rh activity-based probe, fluorescence polarization. inhibition, % at 9.66 µM. actives 13% (n = 2,300). AID 1117263;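 active = mean inhibition of the replicates above the hit cutoff set in the primary screen, cut at about 17% in these data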;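 note: 0% = SIAE with DMSO and probe and 100% = probe without SIAE; inhibitors lower polarization as more probe stays unbound to SIAE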
# The depositor's hits bear a star; . = not tested or not shown.
SMILES,TCR CD3 inh,ABHD4 inh,Tn7 DDE FP,HTRA1 inh,Tn6 DDE FP,SIAE inh,SIAE inh conf
O=C(NCC(F)(F)F)c1ccc2sc([C@@H]3O[C@H](CO)[C@H](O)[C@H](O)[C@H]3O)nc2c1,-1,2,-6,.,0,-2,.
O=C(NCCc1c[nH]c2ccccc12)C(=O)c1c[nH]c2ccccc12,6,-8,-5,-19,5,27*,-5
O=C1NC[C@H](Cc2ccccc2)N(C[C@@H]2CCCN2C[C@H](Cc2ccc(O)cc2)N2C[C@H](Cc3ccccc3)N(CCc3ccccc3)C(=O)C2=O)C1=O,6,2,8,.,3,-1,.
CC(=O)Nc1ccc(OCc2cn(CC(=O)c3ccc(O)cc3)nn2)cc1,4,12,5,2,1,21*,16
O=C(OCC(=O)N1CCN(c2ccccc2)CC1)c1nc(Cl)ccc1Cl,-7,-3,12,0,-1,2,.
C[C@H](NC(=O)[C@@H]1Cc2ccccc2CN1)C(=O)Nc1ccc2c(c1)OCO2,1,2,0,12,0,5,.
Clc1ccc(N2CCCCCC2)nn1,-2,-6,-3,0,5,18*,-7
CC1Cc2nc(SCC(=O)NCC3CCCO3)n(C)c(=O)c2S1 (stereo not drawn),-2,9,-9,4,-12,20*,-1
CN1CCN(c2ccc(CNC(=O)c3ccc(-c4ccc(F)c(F)c4)c4ccoc34)cc2)CC1,10,6,-4,.,1,19*,7
COC(=O)[C@@]1(Cc2ccc(F)cc2)[C@H]2c3cc(C(=O)N(C)C)n(CCN4CCOCC4)c3C[C@H]2CN1C(=O)c1ccccc1,3,-2,2,.,4,-1,.
O=C(CSc1nc2ccc(Cl)cc2[nH]1)Nc1ccc2[nH]c(=O)[nH]c2c1,-8,6,8,-5,-4,18*,2
N#Cc1ccc(/C=C2\CC3(OC(=O)C4CCCC4)CCCN2C3)cc1 (stereo not drawn),.,-1,-9,.,-1,23*,3
Cn1c(CNc2ccc(Cl)cc2)nc2ccccc21,5,-3,-5,-4,2,-6,.
CC(=O)c1ccc(OCC(=O)NC(=O)NC2CCCC2)cc1,3,3,-3,3,4,18*,4
Cc1ccccc1N1CCN(C2=NC(=O)/C(=C/c3cn[nH]c3-c3ccccc3)S2)CC1,8,2,4,-3,8,24*,-6
Cn1cc([N+](=O)[O-])c(C(=O)N/N=C/c2ccncc2)n1,2,2,2,-5,5,17*,3
COc1ccccc1Cn1c(=S)[nH]c2cc(C(=O)N3CC(C)CC(C)C3)ccc2c1=O (stereo not drawn),-7,1,-1,-40,-7,-2,.
COc1ccccc1-n1c(C)nc2cc(C(=O)O)ccc21,8,0,-7,10,3,17*,-2
Oc1ccc2ccccc2c1N=Nc1ccccc1F,-1,5,-1,7,3,6,.
CN1CCN(C=Nc2nc3ccccc3nc2N2CCCC2)CC1,-4,3,0,-8,3,-2,.
N#CCc1cnc2ccccc2n1,2,8,4,28,-1,18*,-2
O=C(CCCCC(=O)Sc1ccccc1)Sc1ccccc1,3,-6,0,-3,3,18*,4
Cc1cc(S(=O)(=O)/N=C(\N)c2ccc(C(N)=O)cc2)cc(C)c1F,-10,-14,0,-1,3,-15,.
Nn1c(Nc2ccccc2)nc2ccccc21,-2,4,2,-1,-3,23*,0
COc1cc(SSc2cc(OC)cc([N+](=O)[O-])c2N)c(N)c([N+](=O)[O-])c1,-8,29,4,17,-3,25*,2
Nc1ccc(O)c(-c2nc3ccccc3s2)c1,5,29,4,25,-2,9,.
OC(CNCCC(c1ccccc1)c1ccccc1)COc1ccccc1 (stereo not drawn),7,5,-8,-13,-3,1,.
O=C(Nc1cccc(NC(=O)c2ccccc2Cl)c1)c1ccco1,0,-4,8,-8,8,-6,.
